The source of these data is ChEMBL document CHEMBL1159012, “Anti-aids agents, 6. Salaspermic acid, an anti-HIV principle from Tripterygium wilfordii, and the structure-activity correlation with its related compounds” (J Nat Prod, 1992).

Structures are written as SMILES. pEC50, pIC50: −log10 of the molar value. ≈ marks a conversion by molar mass, not a printed value. Calls of active or inactive are those of the source. The calls are words filed in the database; no cut-off is given here. Where only a bound is given, the exact number is not on record here.

Experiment [1] concerns H9. The experiment in a line: Cytotoxicity against human H9 cells. The format is cell-based. The method in brief:
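Uninfected H9 lymphocytes were handled in parallel with the infected cultures: 1 h mock exposure at 37°, washing, resuspension at 4×10^5 cells/ml, and 3 days at 37° with an equal volume of compound diluted in medium. Cell density was counted with a Coulter counter. IC50 was read graphically from a plot of % inhibition versus concentration.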

Experiment [2] deals with T1, Human immunodeficiency virus type 1 reverse transcriptase (Human immunodeficiency virus 1, UniProt Q72547). Description: Inhibition of HIV1 recombinant reverse transcriptase expressed in Escherichia coli using poly(rU)-oligo(dA) template.
In experiment [3] the target is T1, Human immunodeficiency virus type 1 reverse transcriptase. The experiment in a line: Inhibition of HIV1 recombinant reverse transcriptase expressed in Escherichia coli using poly(dC)-oligo(dG) template.
For experiment [4], the target named is Human immunodeficiency virus type 1 reverse transcriptase (Human immunodeficiency virus 1) (UniProt Q72547). The experiment in a line: Inhibition of HIV1 recombinant reverse transcriptase expressed in Escherichia coli using poly(rU)-oligo(dA) template at 100 ug/ml.
In experiment [5] the target is T1, Human immunodeficiency virus type 1 reverse transcriptase. Description: Inhibition of HIV1 recombinant reverse transcriptase expressed in Escherichia coli using poly(rA)-oligo(dT) template.
Experiment [6] can be described thus: Inhibition of HIV2 reverse transcriptase using poly(rC)-oligo(dG) template. The arrangement: species or system Human immunodeficiency virus 2. The method in brief: (§1)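 Reverse transcriptase purified from E. coli expressing it: HIV-1 from JM109 carrying pKRT2, HIV-2 from a strain bearing pASRT2. HIV-2 enzyme was run with poly(rC)·oligo(dG). EC50 values were reported.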

Experiment [7] addresses Human immunodeficiency virus type 1 reverse transcriptase (Human immunodeficiency virus 1) (UniProt Q72547). The experiment in a line: Inhibition of DNA polymerase activity of HIV1 recombinant reverse transcriptase. The essentials: as §1
In experiment [8] the target is T1, Human immunodeficiency virus type 1 reverse transcriptase. The experiment in a line: Inhibition of HIV1 recombinant reverse transcriptase expressed in Escherichia coli using poly(rG)-oligo(dC) template.
The target of experiment [9] is Human immunodeficiency virus type 1 reverse transcriptase (Human immunodeficiency virus 1) (UniProt Q72547). The experiment in a line: Inhibition of RNAse activity of HIV1 recombinant reverse transcriptase using poly(dT).[3H]poly(rA) template at 100 ug/ml. The method in brief:
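The RNase H activity of purified HIV-1 reverse transcriptase, expressed in E. coli JM109/pKRT2, was assayed with poly(dT)·[3H]poly(rA) as substrate. Compound was tested at 100 µg/ml.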

The target is the same in experiment [10]. The experiment in a line: Inhibition of HIV1 recombinant reverse transcriptase expressed in Escherichia coli using poly(rG)-oligo(dC) template at 100 ug/ml.
Experiment [11] has as its target T1, Human immunodeficiency virus type 1 reverse transcriptase. The experiment in a line: Inhibition of HIV1 recombinant reverse transcriptase expressed in Escherichia coli using poly(rC)-oligo(dG) template.
In experiment [12] the test system is Human immunodeficiency virus 1. The experiment in a line: Antiviral activity against HIV 3B infected human H9 cells assessed as inhibition of p24 antigen release. Type of experiment: functional. Conditions: Human immunodeficiency virus 1, 3B, read-out: ED50 (the source's name). The essentials: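 H9 lymphocytes (3.5×10^6 cells/ml) exposed to HIV-1 HTLV-IIIB at 0.01-0.1 TCID50/cell for 1 h at 37°, then washed and resuspended at 4×10^5 cells/ml. Mixed with an equal volume of compound diluted in medium and cultured 3 days at 37°. Virus released into the medium measured by p24 antigen capture. EC50 read graphically from a plot of % inhibition versus concentration.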

As usually defined, the pIC50 is −log10 of the IC50, conventionally taken in molar units. Higher therefore signals a low IC50. For orientation: inhibition means the share of the control response that was lost under treatment. The term EC50 denotes the concentration needed to bring the measured effect to its halfway point. Low readings indicate an effect from little substance, high ones a need for much substance. For the compound `C[C@@H]1[C@@]23CC[C@H]4[C@@](C)(CC[C@@]5(C)[C@@H]6C[C@](C)(C(=O)O)CC[C@]6(C)CC[C@]45C)[C@@H]2CC[C@@]1(O)OC3` [SALASPERMIC ACID], the pIC50 in experiment [1] was 4.28. Further, the pEC50 in experiment [2] is < 3.67; in [3], 3.80; in experiment [5], 4.47; in experiment [8] it was < 3.67; in [11], 4.50; in [12], 5.00. Also, the inhibition in experiment [4] was determined as 37%; in experiment [10], 4%. Moreover, the EC50 in experiment [6] turned out to be 100 µg/mL (≈ 212 µM). Besides, the outcome in experiment [7] was Active. Besides, the outcome in [9] was inactive.

In experiment [1], `C[C@H]1C(=O)CC[C@@H]2[C@]1(C)CC[C@H]1[C@@]2(C)CC[C@@]2(C)[C@@H]3CC(C)(C)CC[C@]3(OO)CC[C@]12C` showed a negative logarithm of the IC50 (pIC50) of 4.42. Moreover, the pEC50 in experiment [12] is 4.42.

In turn, `C[C@H]1C(=O)CC[C@@H]2[C@]1(C)CC[C@H]1[C@@]2(C)CC[C@@]2(C)[C@@H]3C[C@](C)(CO)CC[C@]3(CO)CC[C@]12C` gave a pIC50 in experiment [1] of 4.82. For the same compound, the pEC50 in experiment [12] was 4.96.

In the case of `C[C@H]1C(=O)CC[C@H]2[C@]3(C)CC[C@@]4(C)[C@@H]5CC(C)(C)C(=O)C[C@]5(C)C(=O)C[C@]4(C)[C@H]3C[C@@H](O)[C@]12C`, in experiment [1], the pIC50 was 3.97. The pEC50 in [12] was < 3.97.

Compound `C[C@H]1C(=O)CC[C@@H]2[C@]1(C)CC[C@H]1[C@@]2(C)CC[C@@]2(C)[C@@H]3C[C@](C)(C(=O)O)CC[C@]3(C)CC[C@]12C` [MAYTENOIC ACID] gave a pIC50 in experiment [1] of 4.36. Also, the pEC50 in experiment [12] is 4.18.

In experiment [1], `C[C@H]1C(=O)CC[C@@H]2[C@]1(C)CC[C@H]1[C@@]2(C)CC[C@@]2(C)[C@@H]3CC(C)(C)CC[C@]3(CO)CC[C@]12C` [CANOPHYLLOL] gave a pIC50 of 4.74. Besides, the pEC50 in experiment [12] was 5.40.

The compound `C[C@@H]1[C@@]23CC[C@H]4[C@@](C)(CC[C@@]5(C)[C@@H]6C[C@](C)(C(=O)O)CC[C@]6(C)CC[C@]45C)[C@@H]2C[C@@H](O)[C@@]1(O)OC3` gave a pIC50 in [1] of 4.19. The pEC50 in experiment [12] was 3.99.

For `C[C@H]1C(=O)CC[C@@H]2[C@]1(C)CC[C@H]1[C@@]2(C)CC[C@@]2(C)[C@@H]3C[C@@](C)(CO)CC[C@]3(CO)CC[C@]12C`, in [1], the pIC50 was 4.70. Further, the pEC50 in experiment [12] was 4.89.

On to `C[C@H]1C(=O)CC[C@@H]2[C@]1(C)CC[C@H]1[C@@]2(C)CC[C@@]2(C)[C@@H]3CC(C)(C)CC[C@]3(C)[C@H](O)C[C@]12C`, for which the pIC50 in experiment [1] was 5.10. In addition, the pEC50 in experiment [12] is 5.70.

In experiment [1], `C[C@H]1C(=O)CC[C@@H]2[C@]1(C)CC[C@H]1[C@@]2(C)CC[C@@]2(C)[C@@H]3C[C@@](C)(C(=O)O)CC[C@]3(C)CC[C@]12C` showed a pIC50 of 4.36. Also, the pEC50 in [12] was 4.23.

Compound `C[C@H]1C(=O)CC[C@@H]2[C@]1(C)CC[C@H]1[C@@]2(C)CC[C@@]2(C)[C@@H]3CC(C)(C)CC[C@]3(C(=O)O)CC[C@]12C` showed a pIC50 in [1] of 4.66. The pEC50 in [12] is 4.82.
